# Measurements published in ChEMBL document CHEMBL4261577, “CureCuma-cationic curcuminoids with improved properties and enhanced antimicrobial photodynamic activity” (Eur J Med Chem, 2018).
# Activity calls are given as the source filed them. No cut-off for these calls is given here.
# What was measured:
# [1] = n-Octanol/sorensen buffer partition coefficient, log D of compound at 50 uM at pH 7 after 10 mins by shake-flask method; type: physicochemical
# Procedure, shortened: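 Shake-flask at 25 °C: 50 µM photosensitizer in 10 mM Sörensen buffer pH 6.8 vigorously mixed with equal volume n-octanol for 10 min, phases separated by centrifugation; aqueous-phase absorbance before and after partitioning gives the coefficient.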
# [2] = Photodegradation of compound in water at 10 uM in presence of LED illumination at 5.6 J/cm'2 for 10 mins by UV/VIS/NIR spectrometer; type: physicochemical; conditions: read-out: Drug degradation
# Procedure, shortened: (§1)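 10 µM in water in a 1 cm quartz cuvette, illuminated at 435 nm with the bacterial-testing LED (9.4 mW/cm²); absorption spectra taken at set time intervals, chromophore band 380–460 nm followed; half-life from extrapolation.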
# [3] = Induction of reactive oxygen species formation assessed as singlet oxygen quantum yield at 2 uM measured over 20 mins by luminescence assay; type: functional; conditions: in the assay text read “over 50 secs” for “over 20 mins”
# Procedure, shortened: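 Singlet oxygen luminescence at 1270 nm from a 2 µM solution compared against TMPyP (0.5 µM) as reference, relating absorbed energy to emission; excitation at 405 nm with a tunable laser at 107, 162, 255 and 283 mW for 50 s each.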
# [4] = Stability of compound in DMSO-d6 at 10 mM incubated up to 130 degC measured after > 10 mins by NMR method; type: physicochemical; conditions: 10000 µM
# Procedure, shortened: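 1H NMR at 10 mM heated stepwise from room temperature through 40–130 °C in 10 °C steps, then cooled back to room temperature; aggregation/stability judged from aromatic-region shifts; external TMS reference, 400 MHz.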
# [5] = Aggregating behavior of compound up to 1 mM by UV-Vis spectroscopic analysis; type: physicochemical
# Procedure, shortened: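 UV-Vis absorption spectra in H2O over 100–1000 µM; dimerization judged from spectral changes within error margins.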
# [6] = system: Staphylococcus aureus; assay: Photodynamic antibacterial activity against Staphylococcus aureus ATCC 25923 assessed as CFU log reduction at 50 uM irradiated for 5 mins in presence of blueV lamp irradiation at 5.3 J/cm2 and measured after 24 hrs; type: functional
# Procedure, shortened: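 S. aureus ATCC25923 grown aerobically at 37 °C in Mueller-Hinton broth, pelleted and resuspended in distilled water to OD600 0.6 (~10^8 cells/mL); incubated 1 min with photosensitizer in 96-well plates, irradiated with BlueV source (390–460 nm, 20 mW/cm²) to 5.3 J/cm²; CFU by Miles-Misra on Mueller-Hinton agar after 24 h at 37 °C; log reduction versus untreated control; ≥3 replicates.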
# [7] = system: Escherichia coli; assay: Dark toxicity in Escherichia coli ATCC 25922 assessed as decrease in viable cells at 10 uM; type: organism-based; conditions: in vivo
# Procedure, shortened: (§2)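 E. coli ATCC25922 prepared as for phototoxicity (2 h subculture, DPBS resuspension), incubated with photosensitizer at 37 °C, 175 rpm, but kept in foil-wrapped plates without illumination; CFU counted from serial dilutions on Todd-Hewitt/yeast extract agar after overnight 37 °C, compared against untreated, unilluminated control; three biological replicates.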
# [8] = system: Escherichia coli; assay: Photodynamic antibacterial activity against Escherichia coli ATCC 25922 assessed as CFU log reduction irradiated for 1.5 mins in presence of 0.85 J/cm2 and measured after 24 hrs; type: functional; conditions: ATCC 25922, light or radiation study, read-out: MBC99.9
# [9] = system: Escherichia coli; assay: Photodynamic antibacterial activity against Escherichia coli ATCC 25922 assessed as CFU log reduction at 10 uM irradiated for 2.5 mins in presence of 1.41 J/cm2 and measured after 24 hrs; type: functional
# [10] = Photodegradation of compound in water at 10 uM in presence of LED illumination at 16.9 J/cm'2 for 30 mins by UV/VIS/NIR spectrometer; type: physicochemical; conditions: read-out: Drug degradation; procedure, shortened: as §1
# [11] = Half life of compound in water at 10 uM in presence of LED illumination at 9.4 mW/cm'2 by UV/VIS/NIR spectrometer; type: physicochemical; procedure, shortened: as §1
# [12] = Stability of compound in diluted HCl at 50 uM after 4 hrs by UV-Vis spectrophotometric method; type: physicochemical; conditions: buffer
# Procedure, shortened: (§3)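 UV-Vis spectra recorded after 4 h incubation in buffer solutions at different pH values, acidic down to pH 2 and alkaline above pH 10.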
# [13] = Stability of compound in diluted NaOH at 50 uM after 4 hrs by UV-Vis spectrophotometric method; type: physicochemical; procedure, shortened: as §3
# [14] = system: Escherichia coli; assay: Dark toxicity in Escherichia coli ATCC 25922 assessed as decrease in viable cells at 50 uM relative to control; type: organism-based; conditions: in vivo; procedure, shortened: as §2
# [15] = system: Escherichia coli; assay: Photodynamic antibacterial activity against Escherichia coli ATCC 25922 assessed as CFU log reduction irradiated for 5 to 25 mins in presence of LED light at 33.8 J/cm2 and measured after 24 hrs; type: functional; conditions: ATCC 25922, light or radiation study, read-out: MBC99.9
# Procedure, shortened: (§4)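 E. coli ATCC25922 grown overnight at 37 °C (175 rpm) in Todd-Hewitt broth + 0.3% yeast extract, diluted to A 0.05, grown 2 h (A600 0.3–0.45), pelleted and resuspended in DPBS; incubated with photosensitizer 5 or 25 min at 37 °C, illuminated with 435 nm LED array (9.4 mW/cm², 33.8 J/cm²) while shaken; serial dilutions plated, CFU counted after overnight 37 °C. Log reduction versus untreated, unilluminated control; ≥3 biological replicates; detection limit 10 CFU/mL.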
# [16] = system: Escherichia coli; assay: Photodynamic antibacterial activity against Escherichia coli ATCC 25922 assessed as CFU log reduction at 10 uM irradiated for 5 to 25 mins in presence of LED light at 33.8 J/cm2 and measured after 24 hrs relative to control; type: functional; procedure, shortened: as §4
# [17] = system: Escherichia coli; assay: Photodynamic antibacterial activity against Escherichia coli ATCC 25922 assessed as reduction in bacterial burden at 50 uM complexed with PVP in presence of LED irradiation at LED light at 33.8 J/cm2; type: functional, organism-based
# [18] = system: Escherichia coli; assay: Photodynamic antibacterial activity against Escherichia coli ATCC 25922 assessed as CFU log reduction at 100 uM complexed with PVP in presence of LED irradiation at LED light at 33.8 J/cm2 relative to control; type: functional
# [19] = Drug level in 0.1 M phosphate buffer treated with curcumin at pH 7.2 at 37 degC after 30 mins by HPLC method; type: physicochemical; conditions: pH 7.2, 0.5 h
# [20] = Aggregating behavior of compound at 1 to 2 mM by NMR analysis; type: physicochemical; conditions: 2000 µM
# Procedure, shortened: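 1H NMR in D2O at 20, 10, 5, 2 and 1 mM; aggregation judged from signal shifts and multiplet changes in the aromatic region (6.5–8 ppm), referenced to external TMS, 400 MHz.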
SMILES,"logD at 10 min, 50 µM [1]","degraded at 10 min, 10 µM [2] [%]",Activity [3] [%],other results
COc1cc(/C=C/C(=O)CC(=O)/C=C/c2ccc(OCCOCCN)c(OC)c2)ccc1OCCOCCN.Cl.Cl,-1.6,< 10,< 1,
COc1cc(OCCN)ccc1/C=C/C(=O)CC(=O)/C=C/c1ccc(OCCN)cc1OC.Cl.Cl,-1.1,< 10,< 1,
Cl.Cl.NCCOc1ccc(/C=C/C(=O)CC(=O)/C=C/c2ccc(OCCN)cc2)cc1,-0.9,< 10,< 1,
Cc1cc(/C=C/C(=O)CC(=O)/C=C/c2ccc(OCCN)c(C)c2)ccc1OCCN.Cl.Cl,-0.8,< 10,< 1,Stability [4]: Stable
Cl.Cl.Cl.Cl.NCCOc1ccc(/C=C/C(=O)CC(=O)/C=C/c2ccc(OCCN)c(OCCN)c2)cc1OCCN,< -2,< 10,< 1,"Activity [5]: Active; log reduction [6]: 5.3 log10 CFU/mL; Activity [7]: Non-Toxic; MBC [8]: 10 µM; Activity [9]: >5 deltalog10CFU/ml; degraded at 0.5 h, 10 µM [10]: 20%; half-life at 10 µM [11]: 1 h; Stability [12]: Stable; Stability [13]: Unstable; Activity [14]: 1 deltalog10CFU/ml; MBC [15]: 5 µM; Activity [16]: 5 deltalog10CFU/ml"
Cl.Cl.NCCCOc1ccc(/C=C/C(=O)CC(=O)/C=C/c2ccc(OCCCN)c(OCc3ccccc3)c2)cc1OCc1ccccc1,-0.6,< 10,< 1,
COc1cc(/C=C/C(=O)CC(=O)/C=C/c2ccc(O)c(OC)c2)ccc1O [CURCUMIN],,,,Activity [17]: inactive; Activity [18]: 0.3 deltalog10CFU/ml
Cl.Cl.Cl.Cl.Cl.Cl.NCCOc1cc(/C=C/C(=O)CC(=O)/C=C/c2cc(OCCN)c(OCCN)c(OCCN)c2)cc(OCCN)c1OCCN,< -2,< 10,< 1,
CC(C)=O [ACETONE],,,,Drug metabolism [19]: Metabolite_Detected
COc1cc(C=O)ccc1O [VANILLIN],,,,Drug metabolism [19]: Metabolite_Detected
COc1cc(/C=C/C(=O)CC(=O)/C=C/c2ccc(OCCN)c(OC)c2)ccc1OCCN.Cl.Cl,-1.2,< 10,< 1,Activity [20]: Active; log reduction [6]: 5.2 log10 CFU/mL; Activity [7]: Non-Toxic; Stability [12]: Stable; Stability [13]: Unstable; Activity [14]: 0.5 deltalog10CFU/ml
